Furin inhibitor: blocks human furin protease activity. P09958. purified furin, fluorogenic substrate cleavage. inhibition, % at 20 µM or 30 µM. 220,000 compounds, 0.061% hits; in the data active = inhibition above about 25%
Target sequence (P09958 108-714 limits assumed): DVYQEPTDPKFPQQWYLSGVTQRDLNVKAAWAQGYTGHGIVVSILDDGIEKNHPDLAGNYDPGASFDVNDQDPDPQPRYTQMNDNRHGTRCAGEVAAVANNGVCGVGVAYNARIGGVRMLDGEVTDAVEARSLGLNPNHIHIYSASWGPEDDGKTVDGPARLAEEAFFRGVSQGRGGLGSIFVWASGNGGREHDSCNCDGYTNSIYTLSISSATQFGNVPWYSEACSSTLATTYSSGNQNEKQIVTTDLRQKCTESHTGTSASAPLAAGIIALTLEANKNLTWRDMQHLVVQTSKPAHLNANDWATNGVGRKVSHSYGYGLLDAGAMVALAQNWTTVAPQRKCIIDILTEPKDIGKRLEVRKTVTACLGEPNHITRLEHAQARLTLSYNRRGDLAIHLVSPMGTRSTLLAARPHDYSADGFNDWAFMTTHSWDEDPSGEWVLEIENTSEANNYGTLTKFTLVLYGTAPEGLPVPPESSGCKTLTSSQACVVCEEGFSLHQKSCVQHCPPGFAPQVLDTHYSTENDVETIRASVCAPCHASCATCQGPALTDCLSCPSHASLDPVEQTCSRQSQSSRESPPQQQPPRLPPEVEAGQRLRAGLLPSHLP
EP2 mod: modulators of human EP2 prostaglandin E2 receptor; P43116; EP2-expressing cells, cAMP HTRF FRET, PGE2 co-stimulation; induction, % at 25 µM; 260,000 compounds, 0.83% hits;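 active = compounds whose cAMP rise, as percent of the full-agonist control response, exceeds 60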;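 also: rat C6 glioma line stably carrying human EP2 under a CMV promoter; the protocol text gives 20 µM as final concentration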
PGE2 EP2 inh: EP2 receptor (human) inhibition | 260,000 compounds, 0.52% hits | inhibition, % at 25 µM | C6 glioma cells expressing human EP2, cAMP TR-FRET; cells stimulated with saturating PGE2 | P43116 | AID 1422;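 active = percent inhibition above 40 after rounding to a whole number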;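 also: rat C6 glioma host cells with rolipram phosphodiesterase inhibitor present; the protocol text gives 20 µM as final concentration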
GASC-1 inh: human JMJD2C demethylase inhibition. GST-JMJD2C(1-420) H3K9me3 demethylation, DELFIA europium. inhibition, % at 2.35 µM. 330,000 compounds, 0.069% hits;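 active = more than half of a compound's replicate wells show inhibition beyond 50%, single wells judged on their own value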;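 also: signal counts dimethyl H3K9 product captured on neutravidin plate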
NR2E3 ag-1: activates human NR2E3 receptor | Q9Y5X4 | CHO-S Gal4-NCOR/VP16-NR2E3 two-hybrid, luciferase | inhibition of corepressor binding, % at 3.98 µM | 360,000 compounds, 0.35% hits | AID 602229;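 active = inhibition above the mean of all tested compounds plus 3 SD, cut at about 70% in these data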;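 also: higher means lower luciferase signal from less NR2E3 corepressor binding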
NR2E3 ag-2: agonists of human nuclear receptor NR2E3. Q9Y5X4. GST-NR2E3/biotin-RetCOR TR-FRET, 1536-well. inhibition of corepressor binding, % at 4.78 µM. 320,000 compounds, 0.12% hits;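 active = percent inhibition above the cutoff of mean plus 3 SD of all tested compounds, set per screening campaign, cut at about 20% in these data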
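Material: NR2E3–RetCOR corepressor complex / Incubation: Compound–protein incubation for 5 h at 4 °C / Dosing: compound at 4.8 µM, single dose / Detection: time-resolved FRET / Benchmarks: high control biotin, low control 0.6% DMSO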
NR2E3 ag confirm: NR2E3 agonism confirmed in two-hybrid assay; AID 624378; CHO-S mammalian two-hybrid NR2E3-NCOR, luciferase luminescence; inhibition, % at 3.98 µM; shares compounds with NR2E3 ag-1; 2,300 compounds, 51% hits;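 active = average inhibition above a cutoff equal to the mean inhibition of all tested compounds plus one SD, cut at about 70% in these data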
VP16 counter: GAL4-VP16 reporter inhibition in NR2E3 agonist counterscreen | shares compounds with NR2E3 ag-1 | CHO-S GAL4-VP16 luciferase reporter, luminescence | inhibition, % at 3.98 µM | 2,300 compounds, 29% hits | AID 624379;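 active = mean inhibition above a cutoff equal to the average over all tested compounds plus one standard deviation, cut at about 70% in these data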;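 also: luciferase from a UAS reporter driven by GAL4-VP16 transactivation; higher means less reporter light so more repression of VP16 activity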
Each line names hits and unclear results; the compound was inactive in the other large screens (follow-up assays come after a bar, where shown). In the library only some 1.3% were active in any assay of this set; here they are far more common.

COc1ccccc1NC(=O)c1sc(NC(=O)Cc2ccccc2)c(C#N)c1C	none (no result: Furin inhibitor, GASC-1 inh, NR2E3 ag-1, NR2E3 ag-2)
c1ccc(-c2cc(N3CCOCC3)nc(-c3ccccc3)n2)cc1	none
O=C(NC1CCCC1)C(c1ccccc1F)N(Cc1ccco1)C(=O)Cc1cccs1 (stereo unspecified)	none (no result: Furin inhibitor, GASC-1 inh, NR2E3 ag-1, NR2E3 ag-2)
COc1cc2nc(=S)n3[nH]c(CCn4nc(C)cc4C)nc3c2cc1OC	NR2E3 ag-1 85 | NR2E3 ag confirm inactive | VP16 counter inactive
CCc1ccc(-c2nc(CSCC(=O)N3CCN(c4ncccn4)CC3)c(C)o2)cc1	none (no result: PGE2 EP2 inh) | NR2E3 ag confirm 71 | VP16 counter inactive
OC1(c2cccc(C(F)(F)F)c2)CCN(c2ncnc3c2[nH]c2ccccc23)CC1	none (no result: PGE2 EP2 inh) | NR2E3 ag confirm inactive | VP16 counter inactive
Cc1ccc(/C=C2\SC(=S)N(CCCC(=O)NNC(=O)c3ccccc3O)C2=O)cc1	none | NR2E3 ag confirm inactive | VP16 counter 73
COc1ccc(S(=O)(=O)N(CC(=O)N2CCCC2)c2ccccc2)cc1	none (no result: Furin inhibitor, GASC-1 inh, NR2E3 ag-1, NR2E3 ag-2)
CCCn1ncc2c3sc(C)cc3n(Cc3cccc(OC)c3)c2c1=O	none (no result: Furin inhibitor, PGE2 EP2 inh, GASC-1 inh, NR2E3 ag-1, NR2E3 ag-2)
Cc1csc2ncnc(N3CCN(C(=S)Nc4ccc(F)cc4F)CC3)c12	none | NR2E3 ag confirm 93 | VP16 counter 82
Cc1nc(NC(=O)c2c(-c3ccccc3Cl)noc2C)sc1C	NR2E3 ag-1 79 (no result: Furin inhibitor, EP2 mod, PGE2 EP2 inh) | NR2E3 ag confirm 80 | VP16 counter inactive
Cc1ccc(-c2cc(C(=O)N3CCCCC3)no2)cc1	none (no result: Furin inhibitor, GASC-1 inh, NR2E3 ag-1, NR2E3 ag-2)
CCOc1ccc(Cn2c3ccc(OC)cc3c3nc4ccccc4nc32)cc1	none
CC(Nc1ncnc2ccccc12)c1ccccc1 (stereo unspecified)	NR2E3 ag-1 75 (no result: Furin inhibitor, EP2 mod, PGE2 EP2 inh) | NR2E3 ag confirm 96 | VP16 counter 91
Fc1ccc(NC(=S)N2CCCN(c3ccc(C(F)(F)F)cn3)CC2)c(F)c1	none | NR2E3 ag confirm 91 | VP16 counter 77
CCCCC(=O)N1CCN(c2nc3ccc(Cl)cc3s2)CC1	none (no result: Furin inhibitor, EP2 mod, PGE2 EP2 inh) | NR2E3 ag confirm inactive | VP16 counter inactive
CS(=O)(=O)N(CC(=O)Nc1ccccc1)c1ccc2c(c1)OCO2	none (no result: Furin inhibitor, GASC-1 inh, NR2E3 ag-1, NR2E3 ag-2)
CC(=C\c1ccccc1)/C=C1/SC(=O)N(CCCC(=O)Nc2ccc(C(=O)O)cc2)C1=O	NR2E3 ag-1 73 | NR2E3 ag confirm inactive | VP16 counter 76
CSc1ccc(-c2nc(CSCC(=O)NC3CC3)c(C)o2)cc1	NR2E3 ag-1 100 (no result: Furin inhibitor, EP2 mod, PGE2 EP2 inh) | NR2E3 ag confirm 85 | VP16 counter 84
COc1ccccc1NC(=O)N(Cc1cc2ccc(C)c(C)c2[nH]c1=O)C1CCCC1	none (no result: Furin inhibitor, GASC-1 inh, NR2E3 ag-1, NR2E3 ag-2)
O=C(C1=C(O)C(=O)N(CCN2CCOCC2)C1c1ccc(Br)cc1)c1cc2ccccc2o1 (stereo unspecified)	none (no result: Furin inhibitor, EP2 mod, PGE2 EP2 inh)
Cc1nnnn1/C(=C\c1ccccc1)C(=O)OCC(=O)Nc1ccc(Cl)cc1F	none (no result: Furin inhibitor, EP2 mod, PGE2 EP2 inh) | NR2E3 ag confirm inactive | VP16 counter inactive
CCOc1ccc(-c2nc(CSCC(=O)NCCCN3CCCC3=O)c(C)o2)cc1	none (no result: Furin inhibitor, EP2 mod, PGE2 EP2 inh) | NR2E3 ag confirm inactive | VP16 counter inactive
N#CCSc1ncnc2sc3c(c12)CCC3	none
COc1cccc(OC)c1C(=O)Nc1cc(C)nn1-c1nc2ccccc2[nH]1	none
Cc1ccc(/C=C2/SC(=S)N(CCCC(=O)Nc3ccc(O)cc3)C2=O)cc1	NR2E3 ag-1 88 (no result: NR2E3 ag-2) | NR2E3 ag confirm inactive | VP16 counter 90
Cc1ccc(-c2nc(Nc3ccc(O)cc3)c3ccccc3n2)cc1	none (no result: Furin inhibitor, EP2 mod, PGE2 EP2 inh)
COCCN1C(=O)C(=O)/C(=C(\O)c2ccc(C)cc2)C1c1ccc(OC)cc1OC (stereo unspecified)	none (no result: Furin inhibitor, GASC-1 inh, NR2E3 ag-1, NR2E3 ag-2)
Cc1nn(C)c(C)c1CN(C)S(=O)(=O)c1ccc2ccccc2c1	NR2E3 ag-1 85 | NR2E3 ag confirm 96 | VP16 counter 86
C=CCn1c(N2CCC(C(=O)NCc3ccc(OC)cc3OC)CC2)nc2ccccc21	none (no result: Furin inhibitor, GASC-1 inh, NR2E3 ag-1, NR2E3 ag-2)
